Experiments:
Rattus norvegicus [1] = assay: Antiinflammatory activity against carrageenan-induced paw edema Sprague-Dawley rat model assessed as inhibition of hind paw swelling at 30 mg/kg, po measured after 5 hrs post carrageenan challenge; type: functional; conditions: Rattus norvegicus, Sprague-Dawley, po, 5 h
Outline: (§1)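 Male SD rats, fasted overnight plus up to 6 h more. Baseline hind paw volume taken by water plethysmometer. A single oral dose was given in a biologically acceptable medium. 2 h later, under anaesthesia, 1% carrageenan in PBS was injected subcutaneously into both hind paws. Volume was read 3 h post challenge, and swelling was taken as post-challenge minus baseline.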

Rattus norvegicus [2] = assay: Antiinflammatory activity in po dosed carrageenan-induced paw edema Sprague-Dawley rat model assessed as inhibition of hind paw swelling after 5 hrs post carrageenan challenge; type: functional; outline: as §1
Rattus norvegicus [3] = assay: Toxicity in carrageenan-induced paw edema Sprague-Dawley rat model assessed as increase in blood glucose level at 30 mg/kg, po measured […] by glucometer; type: organism-based; set-up: dose 30 mg/kg, route oral; conditions: in vivo
Outline: (§2)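 Carrageenan paw edema rats (male SD, fasted, single oral dose, carrageenan 2 h postdose). Blood glucose was read by glucometer on tail-nick samples, at baseline and 5 h after dosing.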

Rattus norvegicus [4] = assay: Toxicity in fasted Sprague-Dawley rat assessed as induction of TAT activity in liver homogenates at 7.5 to 30 mg/kg, po after 6 hrs; type: organism-based; set-up: dose 7.5-30 mg/kg, route oral; conditions: in vivo
Outline: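 Male SD rats, fasted, single oral dose. Liver was biopsied 6 h postdose, snap frozen, homogenised in 150 mM KCl and centrifuged. Protein-normalised supernatants were assayed for TAT activity, read as OD at 340 nm. Values are given as % of TAT activity in prednisolone-treated (30 mg/kg) rats.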

Rattus norvegicus [5] = assay: Serum concentration in fasted Sprague-Dawley rat at 15 mg/kg, po after 6 hrs; conditions: in vivo
Rattus norvegicus [6] = assay: Serum concentration in fasted Sprague-Dawley rat at 30 mg/kg, po after 6 hrs; conditions: in vivo
Rattus norvegicus [7] = assay: Serum concentration in fasted Sprague-Dawley rat at 7.5 mg/kg, po after 6 hrs; conditions: in vivo
Rattus norvegicus [8] = assay: Toxicity in carrageenan-induced paw edema Sprague-Dawley rat model assessed as increase in blood glucose level at 100 mg/kg, po measured […] by glucometer; type: organism-based; set-up: dose 100 mg/kg, route oral; conditions: in vivo; outline: as §2
Rattus norvegicus [9] = assay: Antiinflammatory activity against carrageenan-induced paw edema Sprague-Dawley rat model assessed as inhibition of hind paw swelling at 100 mg/kg, po measured after 5 hrs post carrageenan challenge; type: functional; outline: as §1
Rattus norvegicus [10] = assay: Antiinflammatory activity against carrageenan-induced paw edema Sprague-Dawley rat model assessed as inhibition of hind paw swelling at 50 mg/kg administered as po single dose after 5 hrs post carrageenan challenge; type: functional; outline: as §1
Rattus norvegicus [11] = assay: Toxicity in carrageenan-induced paw edema Sprague-Dawley rat model assessed as increase in blood glucose level at 50 mg/kg, po measured […] by glucometer; type: organism-based; set-up: dose 50 mg/kg, route oral; conditions: in vivo; outline: as §2

SMILES | inhibition in vivo at 30 mg/kg (Rattus norvegicus [1]) [%] | Activity (Rattus norvegicus [2]) | ED50 (Rattus norvegicus [2]) [mg/kg] | Activity (Rattus norvegicus [3]) [%] | Activity (Rattus norvegicus [4]) | serum concentration (Rattus norvegicus [5]) [nM] | serum concentration (Rattus norvegicus [6]) [nM] | serum concentration (Rattus norvegicus [7]) [nM] | Activity (Rattus norvegicus [8]) | inhibition in vivo at 100 mg/kg (Rattus norvegicus [9]) [%] | inhibition in vivo at 50 mg/kg (Rattus norvegicus [10]) [%] | Activity (Rattus norvegicus [11]) [%]
CC(C)(C(=O)Nc1nncs1)[C@H]1c2ccccc2Oc2cc(O)ccc21 | 56 | Dose-dependent effect | 44 | < 1 | Non-toxic | 157 | 311 | 59 | – | – | – | –
CC(C)(C(=O)Nc1nccs1)[C@@H](c1ccccc1)c1ccc(O)cc1 | – | – | – | – | – | – | – | – | Non-toxic | 46 | – | –
CC(C)(C(=O)Nc1nccs1)[C@@H](c1ccccc1)c1ccc(O)c(F)c1 | – | Dose-dependent effect | 45 | – | – | – | – | – | – | – | 61 | < 1
